Data reported in PubChem BioAssay.
The source made the active and inactive calls.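 The calls were made as follows, unless noted: active = membrane potential signal rise above negative control mean plus 3 SD in both duplicates, also active in the earlier TRPC4 screen; inactive = the rest.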

Molecular target: Short transient receptor potential channel 6 (Mus musculus) (UniProt Q61143)
Assay: TRPC6 blockade by TRPC4 inhibitor hits – cell-based, HEK293, membrane potential dye, duplicate, selectivity assay for TRPC4 inhibitor project, confirmation (AID 434948;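 active = active in primary screen and both duplicates, each dropping signal beyond three positive-control SD with fluorescence still positive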)
Conditions: HEK293 TRPC6, membrane potential dye fluorescence, at 10 µM, stimulated with maximal-effect acetylcholine; hits give high values
Procedure, shortened: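 System: TRPC6-expressing HEK293 cells. Timing: dye 45 min RT, compound 110 s, agonist read 110 s. Measured by: kinetic fluorescence of membrane potential dye with 5 s baseline.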

Chain of Short transient receptor potential channel 6 (Mus musculus) (Q61143 whole entry, looked up): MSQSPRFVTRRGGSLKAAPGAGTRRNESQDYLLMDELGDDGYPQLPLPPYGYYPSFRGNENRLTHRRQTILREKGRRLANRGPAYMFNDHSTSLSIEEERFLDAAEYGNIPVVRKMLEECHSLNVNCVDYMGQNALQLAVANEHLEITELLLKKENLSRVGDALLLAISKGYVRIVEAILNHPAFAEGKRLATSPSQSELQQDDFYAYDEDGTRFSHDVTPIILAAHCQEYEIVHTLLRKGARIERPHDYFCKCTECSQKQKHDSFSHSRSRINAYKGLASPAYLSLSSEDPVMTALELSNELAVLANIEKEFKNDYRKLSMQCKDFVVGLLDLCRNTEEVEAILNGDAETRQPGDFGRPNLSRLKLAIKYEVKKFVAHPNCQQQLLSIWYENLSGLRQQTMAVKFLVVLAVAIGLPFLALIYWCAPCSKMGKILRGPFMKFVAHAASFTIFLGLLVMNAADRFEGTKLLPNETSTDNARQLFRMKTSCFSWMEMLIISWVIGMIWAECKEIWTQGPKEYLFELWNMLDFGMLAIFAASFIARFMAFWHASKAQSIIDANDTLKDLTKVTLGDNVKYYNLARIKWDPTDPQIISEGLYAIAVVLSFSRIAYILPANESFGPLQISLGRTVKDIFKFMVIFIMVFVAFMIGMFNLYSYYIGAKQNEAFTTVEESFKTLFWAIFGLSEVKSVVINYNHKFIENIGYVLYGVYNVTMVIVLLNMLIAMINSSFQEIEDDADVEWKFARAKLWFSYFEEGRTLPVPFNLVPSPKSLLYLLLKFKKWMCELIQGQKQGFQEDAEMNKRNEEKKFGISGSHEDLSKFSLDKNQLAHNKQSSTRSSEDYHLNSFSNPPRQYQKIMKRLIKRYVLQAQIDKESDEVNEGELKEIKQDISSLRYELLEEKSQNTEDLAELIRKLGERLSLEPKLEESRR

outcome, inactive:
CCCc1nc2oc3c(NCCCN(C)C)ncnc3c2c2c1CCCC2, O=C(/C=C/c1ccc(Cl)cc1)N(Cc1ccccc1)C1CCS(=O)(=O)C1 (stereo not drawn), COc1ccc(NS(=O)(=O)c2ccc3ccccc3c2)c2ncccc12, CN(C)S(=O)(=O)N1CCC(CCCC2CCN(S(=O)(=O)N(C)C)CC2)CC1, COc1cc(C2(c3ccc(O)c(OC)c3)C(=O)Nc3c(C)cc(Br)cc32)ccc1O, COC(=O)C(CC(=O)Nc1cc(C)ccc1C)Nc1ccccc1OC (stereo not drawn), CC(C)CCc1noc(CN2CCN(c3ccc(Cl)cn3)CC2)n1, Cc1cc(OCCN2CCCC2)ccc1[N+](=O)[O-], CSc1ccc(S(=O)(=O)NCC(=O)OCC(=O)N(C)Cc2ccccc2)cc1[N+](=O)[O-], O=C(COC(=O)c1ccccc1C(=O)N1CCN(c2ccccc2)CC1)Nc1ccc(F)cc1, CCCCCCCCCC[n+]1cccc2c3ccccc3ccc21, Cc1nn(-c2cc(C(F)(F)F)ccc2Cl)c2nc(C(Cl)(Cl)Cl)[nH]c(=O)c12, Cc1cc2oc(C(=O)N(Cc3cccs3)C3CCS(=O)(=O)C3)cc(=O)c2cc1Cl (stereo not drawn), CN(C)CCCN(C(=O)CCc1ccccc1)c1nc2ccc(F)cc2s1, Cc1ccc(C(=O)O)cc1N=Cc1cc(Br)cc(Br)c1O, N=c1c2c3c(sc2ncn1Cc1ccccc1)CCCC3, Cn1c2ccccc2c(=O)c2c(=O)n(-c3ccccc3)c(-c3ccc(C(C)(C)C)cc3)nc21, CCCNc1nc2ccccc2n2c(C)nnc12, CC(C)NS(=O)(=O)c1ccc(NC(=O)C(C)Oc2ccc(C(=O)c3ccccc3)cc2)cc1 (stereo not drawn), O=C1C=CC(=O)N1CCNc1ncc(C(F)(F)F)cc1Cl, CCN1CCN(c2ccc(S(=O)(=O)N3CCCCC3)cc2NC(=O)c2cccc(F)c2)CC1, CCn1c2ccc(F)cc2c2nnc(NN)nc21, CCCN1Cc2cccc(C(=O)N3CCN(c4cc(Cl)ccc4C)CC3)c2C1=O, Cc1ccc2c(c1)C1CN(C)CCC1N2C(=S)NC(=O)c1ccc(Br)cc1 (stereo not drawn), CCCCN(CC)CCCNC(=O)c1cc2cc3ccc(C)cc3nc2o1, COc1cc(NC(=O)CSc2ncnc3sc4c(c23)CCC(C)C4)c(C(=O)O)cc1OC (stereo not drawn), CN(CCCNC(=O)CCCOc1cc(=O)n(C)c2ccccc12)Cc1ccccc1, O=S(=O)(NCC1NCCc2ccccc21)c1ccccc1 (stereo not drawn), Cc1cc(C)c2c(=O)n(CC(=O)Nc3cccc(Cl)c3C)sc2n1, O=C(Nc1ccnn1C1CCN(Cc2cc3ccccc3[nH]2)CC1)C1CCOC1 (stereo not drawn), CC(Oc1ccc(Cl)cc1Cl)C(=O)N(C)c1ccccc1 (stereo not drawn), O=C(C1=C[C@H](c2ccc(C(F)(F)F)cc2)C[C@H](OCCCCO)O1)N1CCOCC1, O=C(O)CCCN1C(=O)/C(=C\c2ccc(-c3nc4ccccc4s3)o2)SC1=S, O=c1c2ccccc2nc(COc2ccccc2)n1/N=C/c1cc([N+](=O)[O-])ccc1O, O=C(CCN1CCN(Cc2ccccc2)CC1)Nc1cccc(Br)c1, O=C(NC1CCCC1)c1cc2ccccc2o1, Cc1cc(/C=N/NC(=O)c2cccc([N+](=O)[O-])c2)c(C)n1-c1ccc(Cl)cc1Cl, CCN(CC)c1ncnc2sc3c(c12)CCC3, CC(=O)c1nn(-c2cccc(Br)c2)cc1C(=O)c1cccc2ccccc12

Molecular target: Short transient receptor potential channel 6 (Mus musculus) (UniProt Q61143)
Assay: TRPC6 opening by TRPC4 activator hits – cell-based, HEK293, membrane potential dye, duplicate, selectivity assay for TRPC4 activator project, confirmation (AID 434950);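 as to activation: 0% = buffer only wells and 100% = acetylcholine maximal-effect wells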
Conditions: HEK293 TRPC6, membrane potential fluorescence, at 10 µM; activation: hits give high values; outcome: activation

outcome, inactive:
CCCc1nc2oc3c(NCCCN(C)C)ncnc3c2c2c1CCCC2, O=C(/C=C/c1ccc(Cl)cc1)N(Cc1ccccc1)C1CCS(=O)(=O)C1 (stereo not drawn), COc1ccc(NS(=O)(=O)c2ccc3ccccc3c2)c2ncccc12, CN(C)S(=O)(=O)N1CCC(CCCC2CCN(S(=O)(=O)N(C)C)CC2)CC1, COc1cc(C2(c3ccc(O)c(OC)c3)C(=O)Nc3c(C)cc(Br)cc32)ccc1O, CC(C)CCc1noc(CN2CCN(c3ccc(Cl)cn3)CC2)n1, Cc1cc(OCCN2CCCC2)ccc1[N+](=O)[O-], CSc1ccc(S(=O)(=O)NCC(=O)OCC(=O)N(C)Cc2ccccc2)cc1[N+](=O)[O-], O=C(COC(=O)c1ccccc1C(=O)N1CCN(c2ccccc2)CC1)Nc1ccc(F)cc1, CCCCCCCCCC[n+]1cccc2c3ccccc3ccc21, Cc1nn(-c2cc(C(F)(F)F)ccc2Cl)c2nc(C(Cl)(Cl)Cl)[nH]c(=O)c12, Cc1cc2oc(C(=O)N(Cc3cccs3)C3CCS(=O)(=O)C3)cc(=O)c2cc1Cl (stereo not drawn), CN(C)CCCN(C(=O)CCc1ccccc1)c1nc2ccc(F)cc2s1, Cc1ccc(C(=O)O)cc1N=Cc1cc(Br)cc(Br)c1O, N=c1c2c3c(sc2ncn1Cc1ccccc1)CCCC3, Cn1c2ccccc2c(=O)c2c(=O)n(-c3ccccc3)c(-c3ccc(C(C)(C)C)cc3)nc21, CCCNc1nc2ccccc2n2c(C)nnc12, CC(C)NS(=O)(=O)c1ccc(NC(=O)C(C)Oc2ccc(C(=O)c3ccccc3)cc2)cc1 (stereo not drawn), O=C1C=CC(=O)N1CCNc1ncc(C(F)(F)F)cc1Cl, CCN1CCN(c2ccc(S(=O)(=O)N3CCCCC3)cc2NC(=O)c2cccc(F)c2)CC1, CCn1c2ccc(F)cc2c2nnc(NN)nc21, CCCN1Cc2cccc(C(=O)N3CCN(c4cc(Cl)ccc4C)CC3)c2C1=O, Cc1ccc2c(c1)C1CN(C)CCC1N2C(=S)NC(=O)c1ccc(Br)cc1 (stereo not drawn), CCCCN(CC)CCCNC(=O)c1cc2cc3ccc(C)cc3nc2o1, COc1cc(NC(=O)CSc2ncnc3sc4c(c23)CCC(C)C4)c(C(=O)O)cc1OC (stereo not drawn), CN(CCCNC(=O)CCCOc1cc(=O)n(C)c2ccccc12)Cc1ccccc1, O=S(=O)(NCC1NCCc2ccccc21)c1ccccc1 (stereo not drawn), Cc1cc(C)c2c(=O)n(CC(=O)Nc3cccc(Cl)c3C)sc2n1, O=C(Nc1ccnn1C1CCN(Cc2cc3ccccc3[nH]2)CC1)C1CCOC1 (stereo not drawn), CC(Oc1ccc(Cl)cc1Cl)C(=O)N(C)c1ccccc1 (stereo not drawn), O=C(O)CCCN1C(=O)/C(=C\c2ccc(-c3nc4ccccc4s3)o2)SC1=S, O=c1c2ccccc2nc(COc2ccccc2)n1/N=C/c1cc([N+](=O)[O-])ccc1O, O=C(CCN1CCN(Cc2ccccc2)CC1)Nc1cccc(Br)c1, O=C(NC1CCCC1)c1cc2ccccc2o1, Cc1cc(/C=N/NC(=O)c2cccc([N+](=O)[O-])c2)c(C)n1-c1ccc(Cl)cc1Cl, CCN(CC)c1ncnc2sc3c(c12)CCC3, CC(=O)c1nn(-c2cccc(Br)c2)cc1C(=O)c1cccc2ccccc12

activation, active:
COC(=O)C(CC(=O)Nc1cc(C)ccc1C)Nc1ccccc1OC (stereo not drawn) 40.5%, O=C(C1=C[C@H](c2ccc(C(F)(F)F)cc2)C[C@H](OCCCCO)O1)N1CCOCC1 27.5%
